Bioassay records from PubChem BioAssay.
T cell HTS: T cell immune modulators affecting CD8 T cell-vesicle binding. 2C CD8+ T cell-vesicle binding, flow cytometry; hits give low values. response (vesicle binding), % at 7 µM. hit rate 0.068% among 330,000. AID 2052;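 active = response, share of CD8 T cells binding vesicles, and their 90th percentile fluorescence all below set limits, cut at about 80% in these data, passing the limit was not always enough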;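 note: values below 100% mean blocked vesicle binding to the CD8+ T cells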
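material = purified 2C TCR transgenic mouse naive CD8+ T cells | controls = Unloaded micro-vesicles (low), QL9 vesicles with 0.7% DMSO (high) | detection = cytometric PE anti-B7-1 and Alexa647 anti-CD8 signals after 1% paraformaldehyde fixation | incubation = binding step 1.5 h, 37 °C, antibody labelling 20 min, ice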
N-glyco inh: N-linked glycosylation inhibition | reporter increase, % at 12.5 µM | D54 ERlucT glycosylation luciferase reporter, 24 h; percent of 100 nM tunicamycin response | AID 588692 | hit rate 0.23% among 360,000;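 active = mean luciferase reporter signal, scaled so untreated is 0 and the glycosylation-blocking control 100, at or above a set limit in every replicate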;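 note: luciferase carries N-glycosylation sites so blocking glycosylation raises the light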
ALR inh: inhibitors of human sulfhydryl oxidase ALR. inhibition, % (no concentration beside the values). purified ALR, DTT oxidation, H2O2 HRP-luminol luminescence. P55789. AID 485317. hit rate 3.8% among 290,000;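 active = mean replicate inhibition above about 79%, with every replicate also reaching it, limit read from the data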
Target sequence (P55789 whole entry, looked up): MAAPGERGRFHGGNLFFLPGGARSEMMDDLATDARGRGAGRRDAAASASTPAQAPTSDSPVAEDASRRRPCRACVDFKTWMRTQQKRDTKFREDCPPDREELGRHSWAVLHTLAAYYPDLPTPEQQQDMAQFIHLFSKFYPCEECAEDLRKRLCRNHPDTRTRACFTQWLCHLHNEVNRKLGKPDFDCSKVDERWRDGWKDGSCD
Each line names hits and unclear results; the compound was inactive in the other large screens. The sample as a whole holds a higher share of hits than the screen did.

Cc1ccc2nc(/C(C#N)=C/c3ccccc3C(=O)O)[nH]c2c1	none (no result: ALR inh)
COc1ccc(N2CCN(C3CCCN(C(=O)CN4CCCC4=O)C3)CC2)cc1 (configuration not stated)	none
CC(=O)N1c2ccc(S(=O)(=O)NCC3CCC(C(=O)N4CC(C)CC(C)C4)CC3)cc2CC1C (configuration not stated)	none
O=C(COC(=O)c1cc[n+]([O-])cc1)Nc1ccc(SC(F)F)cc1	ALR inh 94.6
COc1ccc(NC(=O)CSCC(=O)N2CCCc3ccccc32)cc1	ALR inh 90
CC(C)(C)c1ccc(OCC(=O)N/N=C/C2CC=CCC2)cc1 (configuration not stated)	none (no result: ALR inh)
COc1ccc(-c2nn(-c3ccccc3)cc2/C=C/C(=O)N2CCOCC2)cc1OC	none
COc1ccc(OC)c(N)c1	none
COc1ccc(CCNC(=O)C2CCCN(Cc3nc(-c4ccccc4C)oc3C)C2)cc1OC (configuration not stated)	none
CN1CCC(=O)N([C@H](COc2ccccc2)Cc2ccccc2)CC1	none
CCn1c(SCC(=O)Nc2nccs2)nnc1-c1ccc(S(=O)(=O)N2CCCCCC2)cc1	none (no result: ALR inh)
Cn1ncc2c(Nc3ccc(Br)cc3)nc(Nc3ccc(Br)cc3)nc21	none
COCC(=O)Nc1ccc(N(C)C)cc1	none (no result: ALR inh)
CC1CCCC(C)N1c1nnc(N)s1 (configuration not stated)	ALR inh 95
Cc1nn(-c2cc(C(F)(F)F)ccc2Cl)c2nc(C(Cl)(Cl)Cl)[nH]c(=O)c12	none
COc1cccc(C2(C)NC(=O)N(CC(=O)c3cc(C)n(C4CC4)c3C)C2=O)c1 (configuration not stated)	none
O=C(CSc1nnc(-c2ccco2)o1)c1ccc[nH]1	ALR inh 98
CCCc1nc2ccccc2c(C(=O)OCC(=O)Nc2c(C)n(C)n(-c3ccccc3)c2=O)c1CC	none
c1ccc(CNc2cccnc2)cc1	none (no result: T cell HTS, ALR inh)
COC(=O)C1(C)NC(c2cccc(C)c2)C2C(=O)N(c3ccccc3)C(=O)C21 (configuration not stated)	none (no result: T cell HTS, ALR inh)
COCCCn1c(SCC(=O)NCc2ccco2)nc2sc3c(c2c1=O)CCC3	ALR inh 94
COC(=O)c1ccc(NC(=O)CCC(=O)c2ccc(F)cc2)cc1	none
CC/C(=N\N=C1\SC(C)C(=O)N1Cc1ccco1)c1ccccc1 (configuration not stated)	none
C(=NOCCc1ccccc1)c1ccccn1	none (no result: T cell HTS, ALR inh)
O=C(NC(Cc1ccccc1)C(=O)O)/C(=C\c1ccccc1)NC(=O)c1ccc(Br)o1 (configuration not stated)	none
O=C(c1ccc2ncsc2c1)N1CCN(c2ccccc2Cl)CC1	none
Clc1ccc(CN=C2Nc3ccccc3CS2)cc1	none
CCCCn1c(SCc2nnc(-c3ccccc3)o2)nc2c1c(=O)n(C)c(=O)n2C	ALR inh 78
CCn1c(CNc2nc3ccccc3n2C(C)C)nc2ccccc21	ALR inh 98.1
COc1ccc(NS(=O)(=O)c2cccc(C(=O)NNC(=O)c3ccc(O)c(Cl)c3)c2)cc1	none
Cc1[nH]c2ccccc2c1CCNS(=O)(=O)c1ccc(S(N)(=O)=O)cc1	ALR inh 89.7
Cc1ccc(C(=O)CCNc2ccc(Br)cc2)o1	none
COc1ccccc1CNC(=O)COC(=O)c1ccccc1-c1ccccc1	none (no result: ALR inh)
O=C(CCc1cccc(Cl)c1)N1CCCC(Nc2ccccc2)C1 (configuration not stated)	none
Cc1csc(NC(=O)CCCSc2nc3ccccc3s2)n1	none
COc1cc(/C=C/C(=O)OCC(=O)NC(=O)NC(C)(C)C)ccc1O	ALR inh 98.9
Cc1ccc(C(=O)CCc2ccc(N)cc2)cc1	ALR inh 99
COc1ccc(NC(=O)CSc2nc3c(cc2C#N)CN(C)CC3)cc1	ALR inh 97.2
O=c1c2ccccc2oc2cc(-c3ccc4[nH]ccc4c3)ccc12	none (no result: T cell HTS)
CCN(C(=O)COC(=O)CCCN1C(=O)c2cccc3cccc(c23)C1=O)C1CCS(=O)(=O)C1 (configuration not stated)	none
CCn1c(CC(=O)Nc2ccccc2OC)nnc1SCC(=O)Nc1ccccc1F	ALR inh 93.1
C/C(=N\NC(=O)c1cc(Br)ccc1O)c1ccccn1	ALR inh 84.9
Cc1cc(-c2ccc(C)c(S(=O)(=O)NCCc3ccc(S(N)(=O)=O)cc3)c2)on1	none
O=C(c1ccc2ccccc2c1)N1CCOCC1	none
CCCN(C(=O)c1cn(-c2ccccc2)nc1-c1ccc(OC)cc1)C1CCS(=O)(=O)C1 (configuration not stated)	none (no result: ALR inh)
C/C(=N\NC(=O)c1cc(O)cc(O)c1)c1ccc(NC(=O)Cc2ccccc2)cc1	none
CCC(=NCc1ccco1)c1c(C(F)(F)F)[nH]n(-c2nc3ccccc3s2)c1=O	ALR inh 86
Cn1c(-c2ccc(Br)cc2)cnc1NCc1ccc(C#N)cc1	none
Cc1csc(NC(=O)CSc2nc3ccccc3s2)n1	ALR inh 97
COc1ccc(NC(=O)CSc2nc(N)c(C(=O)Nc3ccc(N(C)C)cc3)s2)cc1	ALR inh 99
C/C(=N/NC(=O)c1cccs1)c1ccc(NC(=O)COc2ccc(Cl)cc2Cl)cc1	N-glyco inh 40
CCOc1cc(/C=N/n2cnnc2)ccc1O	ALR inh 99
O=S(=O)(c1ccc(Cl)cc1)N1CCN=C1SCc1cccnc1	ALR inh 97
COc1ccc(C(=O)c2sc(Nc3ccccc3)nc2N)cc1OC	N-glyco inh 33
CCC1(c2ccccc2)NC(=O)N(CC(=O)Nc2ccc(N3CCCC3)cc2C)C1=O (configuration not stated)	ALR inh inconclusive
COc1ccc(NC(=O)CC2C(=O)Nc3ccccc3N2CC(=O)N2CCCC2)cc1 (configuration not stated)	ALR inh 98.0
Nc1nc(COC(=O)c2ccco2)nc(Nc2ccccc2)n1	none (no result: T cell HTS, ALR inh)
C=CCn1c(SCC(=O)Nc2nc3ccccc3s2)nc(O)c(CC)c1=O	ALR inh 99
CC(C)(C)S(=O)N1Cc2cn(Cc3ccccc3)c(=O)cc2[C@H]1CCO (some centres not stated)	none (no result: T cell HTS, ALR inh)
COc1cccc(-c2cc3nc4c(c(N5CCC6(CC5)OCCO6)n3n2)CCC4)c1	none
CCN(CCn1cccn1)C(=O)c1ccc2nc(Cc3ccc(OC)cc3)oc2c1	none
COc1ccc(N=Nc2nc3cc(Br)c(Br)cc3n2C)c(OC)c1	none
Cc1ccc2c(c1)c1ccc3c(c1n2C)C(=O)C=CC3=O	N-glyco inh 31 (no result: T cell HTS, ALR inh)
Cc1ccc(NC(=O)CN2C(=O)c3ccccc3S2(=O)=O)c(C)c1	none
CN(C)S(=O)(=O)c1ccc(Cl)c(NC(=O)COC(=O)/C=C/c2ccc3ccccc3n2)c1	none
CN(C)c1ccc(-c2csc(C(O)c3cccc(Cl)c3)n2)cc1 (configuration not stated)	none (no result: T cell HTS, ALR inh)
COc1cccc(CNn2cnnc2)c1O	ALR inh 85
O=C(NCCN1C(=O)S/C(=C\c2cccnc2)C1=O)c1ccc([N+](=O)[O-])s1	none
CC1CCCC(C)N1S(=O)(=O)c1ccc(NC(=O)CCN2C(=O)C3CC=CCC3C2=O)cc1 (configuration not stated)	none (no result: T cell HTS, ALR inh)
O=C(CCSc1nc2cc(Cl)ccc2o1)N1CCOCC1	ALR inh 98.6
CCC(=O)Nc1cccc(-c2cn3ccccc3n2)c1	none (no result: ALR inh)
Cc1ccc(NC(=O)CSCC(=O)Nc2ccccc2N2CCCC2)cc1	ALR inh 99
CCc1ccccc1OCC(=O)NNCC(=O)Nc1cccc(C#N)c1	none
CC(=O)Nc1ccc(S(=O)(=O)Nc2nc(C)nc3sc4c(c23)CCC4)cc1	none (no result: ALR inh)
CC(C)Cc1nc(SCC(=O)N2CCCC2)c2c(=O)n(C)c(=O)n(C)c2n1	none
Cc1ccnc(NS(=O)(=O)c2ccc(NC(=O)c3ccc(S(=O)(=O)N4CCCC4)cc3)cc2)n1	none
Cc1ccc2[nH]c3c(=O)n(CC(=O)Nc4ccccc4N4CCN(C)CC4)ncc3c2c1	none
C[C@@H]1CN([C@@H](C)CO)C(=O)c2cc(C#Cc3ccccc3)cnc2O[C@@H]1CN(C)Cc1ccccn1	none (no result: T cell HTS, ALR inh)
Cc1nc2nc(-c3ccc(F)cc3)cn2nc1C	none
